# Only some compounds are listed: those with a hit (about 2% of all), similar ones and a draw of the others.
# PKA-R1A act = activates the PKA-R1A holoenzyme complex; activation, % at 11.4 µM; PKA-R1A dissociation, Cy5-IP20 fluorescence polarization; scaled: DMSO 0%, 113 µM cGMP 100%; 340,000 compounds, 0.083% hits; P00514+P68181;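 active = percent activation above the mean of all tested compounds plus 3 SD, cut at about 19% in these data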;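 also: higher means more PKAc released from R1A so a rise in polarization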
# CAL PDZ FP-1 = human CAL PDZ-peptide interaction inhibition. Q9HD26. purified CAL PDZ, TMR-peptide fluorescence polarization, 1 h. inhibition, % at 20 µM. 330,000 compounds, 0.02% hits. AID 504414;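 active = highest replicate inhibition of at least 40%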
#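 Material – purified CerCALP PDZ construct · Detection – FP readout, S and P plane fluorescence · Measure – percent inhibition from loss of millipolarization · Controls – unlabelled peptide for full inhibition, DMSO wells as neutral · Probe or stimulus – TMR-labelled reporter peptide T*-PRC34 bound in PDZ groove · Times – 1 h at RT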
# dFosB activator = enhances mouse delta FosB homodimer DNA binding | P13346 | purified delta FosB, TAMRA-CDK5 oligo fluorescence polarization; percent of positive-control signal above neutral wells | activation, % at 25 µM | 340,000 compounds, 0.99% hits;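 active = mean activation above about 17%, with every replicate also reaching it, limit read from the data, passing the limit was not always enough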
# NTR1 agonist = NTR1 (human) agonism. P30989. activation, % at 20 µM. NTR1-U2OS beta-arrestin-GFP spot imaging, agonist mode. 330,000 compounds, 0.17% hits. AID 493036;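 active = activation at or above 40% of the spot to cytoplasm intensity ratio, with at least 20 cells analyzed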
# CAL PDZ FP-2 = CAL PDZ (human) peptide binding inhibition | 300,000 compounds, 0.92% hits | inhibition, % at 24.9 µM | Q9HD26 | purified CAL PDZ, TMR-peptide fluorescence polarization, 1 h;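 active = mean inhibition of at least 30% with at least half of replicates also reaching 30%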
# PKA-R2B activ = PKA-R2B complex activation | PKA-R2B holoenzyme dissociation, Cy5-IP20 fluorescence polarization; R2B truncated from residue 108, S112A mutant; 0% DMSO only, 100% 113 µM cGMP | activation, % at 11.4 µM | 340,000 compounds, 0.079% hits | AID 504700;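 active = activation above a cutoff set at the mean over all compounds plus 3 SD, cut at about 18% in these data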;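 also: higher means more holoenzyme dissociation and a rise in polarization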
# Target sequence (P31323 whole entry, looked up, other chains not shown, the tested form may be a part): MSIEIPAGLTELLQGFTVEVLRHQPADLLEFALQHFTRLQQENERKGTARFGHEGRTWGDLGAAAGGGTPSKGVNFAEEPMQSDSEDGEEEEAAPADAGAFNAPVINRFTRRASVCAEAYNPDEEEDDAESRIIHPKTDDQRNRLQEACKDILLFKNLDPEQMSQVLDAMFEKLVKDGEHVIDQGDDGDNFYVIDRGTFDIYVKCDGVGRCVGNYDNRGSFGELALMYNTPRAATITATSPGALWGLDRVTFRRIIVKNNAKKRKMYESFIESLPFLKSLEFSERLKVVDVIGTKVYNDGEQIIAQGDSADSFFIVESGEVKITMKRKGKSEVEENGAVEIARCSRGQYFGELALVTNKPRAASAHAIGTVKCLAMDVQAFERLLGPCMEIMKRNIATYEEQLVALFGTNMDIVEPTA
# Hits are given with their value; . = inactive; / = no result shown; + = active, no number.
SMILES,PKA-R1A act,CAL PDZ FP-1,dFosB activator,NTR1 agonist,CAL PDZ FP-2,PKA-R2B activ
O=C(NCc1cnc2ccccn12)C1CCC(=O)N(Cc2cccc(F)c2)C1 (centres undefined),.,.,.,.,.,.
Cc1ccc(-n2c(=O)[nH]c3cc(C(=O)NC4CCN(Cc5ccccc5)CC4)ccc3c2=O)cc1,.,.,.,.,38,.
CCOC(=O)C1=C(C)NC(C)=C(C(=O)OCC)C1c1ccccc1/C=C/C(=O)OC(C)(C)C,/,/,/,47,/,/
Cc1sc(NC(=O)Cc2ccc3c(c2)OCO3)nc1-c1ccc2c(c1)CCN2C(=O)c1ccc(F)cc1,.,.,.,.,.,.
CC1=C(C(=O)N(C)C)CC(CC(=O)NC(c2ccccc2)c2ccccc2)C(=O)N1CCCN1CCCC1=O (centres undefined),.,/,/,/,/,.
Cc1ccc(CN2CCSc3ccc(C(=O)NC4CCN(Cc5ccccc5)CC4)cc32)cc1,.,.,43,.,.,.
COC(=O)C1(CC2CC(c3ccccc3)=NO2)CCN(C(=O)OC(C)(C)C)CC1 (centres undefined),.,.,.,.,.,.
COc1ccc(C(CNC(=O)c2ccc(NS(=O)(=O)c3ccc(F)c(C)c3)cc2)N2CCCC2)cc1 (centres undefined),.,.,.,/,55.4,.
Cc1nn(-c2ccccc2)c(Cl)c1C(=O)OCC(=O)N(C)c1c(N)n(Cc2ccccc2)c(=O)[nH]c1=O,.,.,.,.,.,.
CC1CCC(NC(=O)c2ccc3c(c2)S(=O)(=O)c2ccccc2C3=O)CC1 (centres undefined),.,43,.,.,.,.
CCN(C(=O)COc1ccccc1)C1CCCCC1,.,.,.,.,.,.
COc1cccc(/C=N/Nc2nc(Nc3ccc([N+](=O)[O-])cc3)nc(N3CCCC3)n2)c1O,/,.,67,.,.,/
Nc1[nH]nc2nc3ccccc3cc12,.,.,.,.,46.6,.
COc1ccc(CCNC(=O)C(NS(=O)(=O)c2ccc3c(c2)CCN3C(C)=O)C(C)C)cc1OC (centres undefined),/,/,/,.,/,/
Cn1c(=O)c2nc(SCc3ccccc3)n(C)c2n(C)c1=O,.,.,.,/,.,.
NC(=O)c1ccc(-c2nnn(CC(=O)Nc3cccc(S(=O)(=O)N4CCCC4)c3)n2)cc1,.,.,110,.,.,.
CCCn1c(N)c(C(=O)CSc2nc(N)cc(=O)[nH]2)c(=O)n(C)c1=O,.,.,.,.,.,.
CNC(=O)CC1C(=O)N(c2ccc(Cl)cc2)C(=S)N1NC(=O)c1cccc(F)c1 (centres undefined),.,.,.,.,.,.
COc1ccc(C)cc1NC(=O)Cn1c(=O)oc2ccccc21,.,.,19,.,56,.
COc1ccc(S(=O)(=O)Nc2cccc(S(=O)(=O)N(C)C)c2)cc1[N+](=O)[O-],.,.,.,/,.,.
O=C(NCCc1ccccc1)C(=O)NC1CCCCC1,.,.,.,.,.,.
O=C(Cc1ccc(S(=O)(=O)N2CCOCC2)s1)N(Cc1ccccc1)c1ccccc1,.,.,.,.,.,.
CC(=O)NC(Cc1cccc(C)c1)C(=O)NC1CCN(S(=O)(=O)c2ccccc2)CC1 (centres undefined),.,.,.,.,49,.
Fc1ccc(C2=Nc3cccc4cccc(c34)N2)cc1,.,.,.,.,.,.
CN(C)C(=O)c1ccc(NC(=O)c2ccc(-c3ccc(Cl)cc3)o2)cc1,.,.,.,.,62,.
SMILES,PKA-R1A act,CAL PDZ FP-1,dFosB activator,NTR1 agonist,CAL PDZ FP-2,PKA-R2B activ
CCOc1ccccc1NS(=O)(=O)c1ccc2c(c1)N(C)CCO2,.,.,.,.,.,.
CC(=O)NC(c1cccc([N+](=O)[O-])c1)c1ccc2cccnc2c1O (centres undefined),.,.,.,.,.,.
COc1ccc(C2CN=NC23CCCc2ccccc2C3=O)cc1 (centres undefined),.,.,.,.,56.9,.
Cc1cscc(C)c1=S,.,/,/,/,/,.
CN1C(=S)SC(/[N+]([O-])=C/c2cccnc2)C1(C)C (centres undefined),.,/,.,.,31,.
O=C(Nc1cccnc1)c1ccc(-c2ccc(Cl)cc2)o1,.,.,.,.,.,.
C#CCOCCOCCOCCNc1nc(N2CCN(C(=O)[C@H](CCCN=C(N)N)n3cc(C(N)[C@@H](C)CC)nn3)CC2)nc(N2CCN(C(=O)[C@H](CCC(=O)O)n3cc([C@@H](N)CCCCN)nn3)CC2)n1 (some centres undefined),.,.,.,.,.,.
COc1ccc(S(=O)(=O)N2CCC(C(=O)N[C@@H](C)C(=O)NCc3ccccn3)CC2)cc1,.,/,/,/,/,.
O=C(NOC(=O)c1cc(Br)ccc1Cl)c1cccs1,.,.,.,.,.,.
O=S1(=O)N=C(Nc2ccc(N3CCOCC3)cc2)c2ccccc21,.,.,.,.,.,.
Cc1cc(N=Cc2c(O)n(-c3ccc4c(c3)OCO4)c(=O)c3ccccc23)ccn1,.,.,.,.,35,.
C=C(C)CSc1nnc([C@@H]2CCCN2)o1,.,.,.,.,42,.
Cc1ccc(C(=O)Nc2cccc(C(=O)N3CCOCC3)c2)cc1Cl,.,.,.,.,63,.
Cc1cccc(NC(=O)c2ccc([N+](=O)[O-])s2)c1C,.,.,.,.,47.1,.
CN(C)S(=O)(=O)c1cccc(C(=O)OCC(=O)c2ccc3c(c2)NC(=O)CO3)c1,.,.,.,.,.,.
CN(CC(=O)Nc1cccc(Cl)c1)S(=O)(=O)/C=C/c1ccccc1,.,/,/,/,/,.
O=C(CNC(=O)c1ccc2c(c1)OCO2)N/N=C/c1cc(Br)ccc1O,.,.,62,.,.,.
Cc1cc(C)c(S(=O)(=O)N(C)CC(=O)NCCN2CCOCC2)c(C)c1,.,.,.,.,31,.
CCN1CCN(C(c2ccccc2)c2nnnn2Cc2ccccc2)CC1 (centres undefined),.,.,.,.,.,.
Brc1ccc(C2=Nc3cccc4cccc(c34)N2)o1,.,.,23,.,.,.
CCCCN1CCc2c([nH]c3c(C)cccc23)C1=O,.,.,.,.,72,.
COc1cccc2cc(C(=O)N(Cc3ccccc3)CC3CCCO3)c(=O)oc12 (centres undefined),.,.,.,.,43.2,.
O=C(NCc1ccccc1)c1nc(S(=O)(=O)Cc2ccccc2)ncc1Cl,.,.,.,.,+,.
COc1nccnc1NS(=O)(=O)c1ccc(N)cc1,.,.,.,.,.,.
CCN(CC)C(=O)CN1C(=O)c2cccc3cccc1c23,.,/,.,.,37,.
O=C(Cn1c2ccccc2c(=O)c2ccccc21)N/N=C/c1cc([N+](=O)[O-])ccc1N1CCCCC1,.,.,.,.,.,.
COc1ccc(N(Cc2ccccc2)C(=O)OC(C)(C)C)c(C(=O)N(C)OC)c1,.,.,.,.,.,.

# Screening results from PubChem.
